# Most compounds without a hit are left out; they make up all but 1.3% or so of the library.
# Diaph act CS = activates diaphorase or chemically reduces, flagging diaphorase assay artifacts | Diaphorase/resazurin coupled assay, resorufin fluorescence, 16 min; stronger effect = higher value; 1 = vehicle wells, 0 = NADH-free wells | activation factor at 20 µM | 190,000 tested, 0.005% active;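 active means diaphorase activity raised at least twofold by the compound at 20 µM; inactive means activation factor below 2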
#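 Material: purified diaphorase enzyme from Clostridium kluyveri / Medium: HEPES pH 7.4 buffer with MgCl2 and Tween 20 / Schedule: enzyme reaction of 16 min at room temperature / Measured by: resorufin fluorescence, excitation 544 nm, emission 590 nm / Evaluation: rise in resorufin formation, marking diaphorase activation or chemical reduction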
# G6PDH CS = counter-screen for G6PDH assay hits: L. mesenteroides G6PDH inhibition; 200,000 tested, 0.12% active; inhibition, % at 5 µM; Purified L. mesenteroides G6PDH, diaphorase/resazurin coupled fluorescence, 45 min; in the data active means inhibition above about 50%
# Diaph inh CS = inhibits diaphorase or chemically oxidizes, flagging diaphorase assay artifacts. inhibition, % at 20 µM. diaphorase resazurin-to-resorufin fluorescence, NADH, 16 min; bacterial (C. kluyveri) enzyme, not human. 190,000 tested, 0.69% active;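 active means primary screen inhibition at 20 µM above a set limit, cut at about 50% in these data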;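 further: plate controls were DMSO with full reaction for no effect and wells lacking NADH for full effect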
#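 Test system: bacterial diaphorase enzyme (C. kluyveri); Quantity: 0.14 U/mL diaphorase, enzyme working solution; Times: reaction incubation of 16 min at room temperature; Measured by: fluorescence of resorufin formed from resazurin, Ex 544/Em 590 nm; Benchmarks: positive control minus NADH, DMSO neutral control.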
# PfG6PD inh = PfG6PD (Plasmodium falciparum) enzyme inhibition. PfGluPho enzyme, NADPH resazurin-diaphorase fluorescence. inhibition, % at 20 µM. 350,000 tested, 0.78% active. AID 504690;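 active means inhibition reaching at least a set limit at 20 µM in the primary screen, cut at about 59% in these data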;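 further: 0% = DMSO wells with substrate and 100% = DMSO wells lacking glucose-6-phosphate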
# HKDC1 inh = inhibitors of human hexokinase HKDC1; Q2TB90; inhibition, % at 20 µM; AID 493160; recombinant HKDC1, G6PDH/diaphorase resazurin coupled fluorescence; 340,000 tested, 0.16% active;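 active means inhibition above about 35% when tested at 20 µM, limit read from the data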;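 further: plate controls were DMSO wells with enzyme for no effect and DMSO wells lacking enzyme for full effect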
# Target sequence (Q2TB90 whole entry, looked up): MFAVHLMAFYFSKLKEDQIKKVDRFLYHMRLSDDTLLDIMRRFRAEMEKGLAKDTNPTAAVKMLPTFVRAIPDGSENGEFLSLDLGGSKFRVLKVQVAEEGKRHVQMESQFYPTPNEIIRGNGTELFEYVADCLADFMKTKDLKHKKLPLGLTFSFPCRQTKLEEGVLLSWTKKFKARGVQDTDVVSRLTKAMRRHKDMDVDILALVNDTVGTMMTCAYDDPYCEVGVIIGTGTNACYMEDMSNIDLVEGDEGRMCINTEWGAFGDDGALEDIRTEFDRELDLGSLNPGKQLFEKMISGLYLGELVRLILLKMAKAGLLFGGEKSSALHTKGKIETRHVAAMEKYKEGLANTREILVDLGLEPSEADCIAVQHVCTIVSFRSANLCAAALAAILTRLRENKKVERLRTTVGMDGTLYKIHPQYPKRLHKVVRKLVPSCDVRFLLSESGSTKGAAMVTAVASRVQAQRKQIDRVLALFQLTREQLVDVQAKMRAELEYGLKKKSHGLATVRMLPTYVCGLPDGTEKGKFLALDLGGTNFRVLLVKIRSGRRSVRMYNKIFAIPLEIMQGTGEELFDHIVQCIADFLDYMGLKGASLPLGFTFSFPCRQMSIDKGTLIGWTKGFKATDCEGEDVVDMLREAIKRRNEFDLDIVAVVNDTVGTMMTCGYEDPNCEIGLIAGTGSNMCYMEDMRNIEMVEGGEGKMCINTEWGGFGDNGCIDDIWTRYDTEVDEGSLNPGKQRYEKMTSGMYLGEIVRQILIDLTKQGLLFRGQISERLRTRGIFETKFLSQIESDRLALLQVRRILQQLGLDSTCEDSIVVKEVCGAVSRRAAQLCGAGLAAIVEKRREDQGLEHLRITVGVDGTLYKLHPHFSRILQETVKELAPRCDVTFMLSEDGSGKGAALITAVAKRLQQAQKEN
#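 System: Recombinant HKDC1 hexokinase | Amount: HKDC1 at 5 µg/mL | Reagent: Glucose with 1 mM ATP | Doses: Single 20 µM dose | Incubation: Reaction time 90 min, room temperature, protected from light | Signal: Coupled resazurin fluorescence, excitation 525 nm, emission 613 nm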
# PfGluPho conf = confirmation of Plasmodium falciparum G6PD inhibitors | recombinant PfGluPho, NADPH-diaphorase-resazurin fluorescence | 2,400 tested, 34% active | inhibition, % at 20 µM | shares compounds with PfG6PD inh;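 active means inhibition of at least 50% at 20 µM in any single replicate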;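 further: 0% = DMSO with substrate and 100% = DMSO lacking glucose-6-phosphate substrate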
# Diaphorase 10uM = diaphorase inhibition or oxidation at 10 uM NADPH. shares compounds with PfG6PD inh. diaphorase-coupled resazurin reduction, fluorescence, NADPH 10 uM. inhibition, % at 20 µM. 820 tested, 39% active. AID 504862;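 active means average inhibition reaching 50% or more with the compound at 20 µM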;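 further: resorufin red fluorescence formed as diaphorase reduces resazurin using NADPH; 0% = DMSO with enzyme and 100% = DMSO without enzyme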
# Diaphorase 30uM = diaphorase inhibition or oxidation at 30 uM NADPH | shares compounds with PfG6PD inh | AID 504863 | 820 tested, 29% active | inhibition, % at 20 µM | Diaphorase/resazurin coupled assay, resorufin fluorescence;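 active means inhibition averaging 50% or more, tested at 20 µM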;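 further: 0% = DMSO with enzyme and 100% = DMSO wells lacking diaphorase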
# Starred values were filed as active, the others as inactive; nt = no result shown.
SMILES,Diaph act CS,G6PDH CS,Diaph inh CS,PfG6PD inh,HKDC1 inh,PfGluPho conf,others
CC(C)C(=O)N1CCN(c2ccc([N+](=O)[O-])c(NC(C)c3ccccc3)c2)CC1 (centres undefined),0.8,-25,24,81*,-4,36,
CC1(OC(=O)C2CCCC2)C(=O)C=C2C=C(c3ccsc3)N(CC3CC3)C=C2C1=O (centres undefined),nt,nt,nt,68*,21,50*,Diaphorase 10uM=12;Diaphorase 30uM=14
CCCc1nc(SCC(=O)c2ccccc2)c2c(=O)n(C)c(=O)n(C)c2n1,0.9,-43,14,71*,0,24,
Cc1ccc(C)c(CN2C(=O)COc3ccccc32)c1,nt,nt,nt,-1,-4,nt,
O=C1Nc2ccc(S(=O)(=O)NCc3ccco3)c3cccc1c23,nt,nt,nt,63*,22,44,
COCCn1nnnc1C(c1cc2cc(OC)c(OC)cc2[nH]c1=O)N1CCN(c2ccc(O)cc2)CC1 (centres undefined),nt,33,nt,65*,6,56*,Diaphorase 10uM=7;Diaphorase 30uM=-3
OCCC1CN(Cc2nc3c(s2)CCCC3)CCN1Cc1ccsc1 (centres undefined),1,9,2,-8,-4,nt,
COc1cc(/C=C/C(=O)Nc2nnc(CC(C)(C)C)s2)cc(OC)c1OC,1,10,3,59*,-19,35,
CCN(CC)S(=O)(=O)c1cccc(-c2n[nH]c(=S)n2/N=C/c2ccc(Br)cc2)c1,0.9,-5,9,-1,-2,nt,
COC(=O)CCCC1=CC2=CC(=O)C(C)(OC(=O)c3cccs3)C(=O)C2=CN1Cc1ccc2c(c1)OCO2 (centres undefined),nt,nt,nt,43,23,nt,
CC1=CC(=O)C(C(C)C)=C/C1=N/OS(=O)(=O)c1ccccc1,nt,nt,nt,105*,16,96*,Diaphorase 10uM=73*;Diaphorase 30uM=77*
O=c1c2ccccc2oc2cc(C#Cc3ccccn3)ccc12,nt,nt,nt,2,-3,nt,
Cc1cccc(OCc2nnc(SCC(=O)Nc3sc(C)c(C)c3C#N)n2C)c1,0.9,3,9,-2,-4,nt,
COC(=O)CCCC1=CC2=CC(=O)C(C)(OC(=O)c3cccs3)C(=O)C2=CN1Cc1ccco1 (centres undefined),nt,nt,nt,73*,19,31,
COC(=O)C(C)NC(=O)c1cn(-c2ccccc2OC)c(=O)c2ccccc12 (centres undefined),nt,nt,nt,6,-7,nt,
O=C(NC12CC3CC(CC(C3)C1)C2)c1cc2nc(-c3ccco3)cc(C(F)(F)F)n2n1,0.8,7,19,10,1,nt,
CCOC(=O)C1CCN(C(=O)Nc2ccc3oc(C)nc3c2)CC1,0.8,2,15,17,-9,nt,
N#Cc1cccc(C(=O)OCC(=O)NC(=O)NC2CCCCC2)c1,nt,nt,nt,0,-2,nt,
Nc1c(C(=O)N2CCCCC2)sc(=S)n1-c1ccccc1,1,1,-3,79*,-22,35,
O=c1c2ccccc2sn1-c1ccc(Cl)cc1,nt,nt,nt,126*,nt,106*,Diaphorase 10uM=-5;Diaphorase 30uM=16
O=C(CC(=O)N/N=C/c1c(F)cccc1Cl)NCc1ccccc1,1,1,2,77*,-2,67*,Diaphorase 10uM=62*;Diaphorase 30uM=52*
Cc1cccc(C(=O)Nc2sc3c(c2C(=O)O)CCC3)c1,nt,nt,nt,60*,3,18,
O=C(CCS(=O)(=O)c1ccc(F)cc1)Nc1nc(-c2ccncc2)cs1,nt,nt,nt,61*,2,12,
CC(C)CCn1c(=O)c2ccccc2n2c(CN3C(=O)NC4(CCC(C)CC4)C3=O)nnc12 (centres undefined),0.9,8,8,9,3,nt,
Oc1c(CN2CCOCC2)cc(-c2ccccc2)cc1CN1CCOCC1,0.9,5,8,3,-6,nt,
SMILES,Diaph act CS,G6PDH CS,Diaph inh CS,PfG6PD inh,HKDC1 inh,PfGluPho conf,others
Oc1ccc(C=NNc2ccccn2)c(O)c1,nt,nt,nt,61*,14,45,
CC1CCc2nc3sc4c(c3c(N)c2C1)CCCC4 (centres undefined),0.9,10,14,91*,-1,41,
Nc1ccccc1SC(CC(=O)c1ccccc1)c1cccc([N+](=O)[O-])c1 (centres undefined),nt,nt,nt,70*,nt,22,
Cn1c(-c2csc(-c3ccccc3)n2)n[nH]c1=S,1.1,-5,-12,13,-6,nt,
COc1cccc(NC(=O)CN(C)S(=O)(=O)c2ccc3[nH]c(=O)oc3c2)c1,nt,nt,nt,-6,-1,nt,
O=C(Nc1cccc([N+](=O)[O-])c1)c1ccncc1,0.9,2,12,-8,10,nt,
CCOc1cc(/C=N/O)cc(Br)c1OCc1ccc(Cl)cc1,0.8,4,18,76*,-3,4,
Cc1c(Cl)c([N+](=O)[O-])nn1Cc1ccc(C(=O)N/N=C\c2cccc(Br)c2)o1,1,6,3,105*,9,61*,Diaphorase 10uM=61*;Diaphorase 30uM=49
CC(C)CCN1CCN(Cc2ccc(C#CC(C)(C)O)s2)CC1CCO (centres undefined),0.9,6,10,-5,-3,nt,
Cc1ccnc(NC(=O)CCC(=O)N(CC(=O)NCc2ccc(F)cc2)Cc2ccccc2)c1,nt,nt,nt,1,-1,nt,
CN1CCc2c(sc3c2c(=O)n(-c2ccccc2)c2nnc(SCc4ccccc4)n32)C1,0.9,4,6,60*,8,45,
CCN(CC)C(=O)c1c(NC(=O)c2ccccc2)sc(C)c1C,0.9,1,13,-5,0,nt,
Cc1cc(O)c(C(C)C)cc1N=Cc1ccc([N+](=O)[O-])cc1,nt,nt,nt,91*,26,62*,Diaphorase 10uM=49;Diaphorase 30uM=15
CCOC(=O)N1CCN(Cc2ccc(OCC(O)CN3CCCCC3)cc2)CC1 (centres undefined),nt,nt,nt,-6,-2,nt,
Cc1ccc(-n2c(N)c(C(N)=O)sc2=S)c(C)c1,0.9,4,11,62*,-12,29,
Cc1cccc(OCC(=O)NCC(=O)N/N=C/c2cccs2)c1,0.9,15,10,25,-8,nt,
C=CCN(CC=C)C(=S)NC(=O)c1ccc([N+](=O)[O-])cc1,0.8,-4,16,86*,-6,-7,
CNC1=C(N(C(C)=O)c2ccc(Br)cc2)C(=O)c2ccccc2C1=O,0.6,52*,41,44,9,nt,
O=C(N=Nc1c(O)[nH]c2ccccc12)c1cc(-c2cccs2)[nH]n1,nt,nt,nt,92*,11,39,
O=C1CCC(C(=O)OC(C(=O)Nc2ccc([N+](=O)[O-])cc2Br)c2ccccc2)=NN1 (centres undefined),nt,nt,nt,-8,4,nt,
Cc1cccc(OCCn2c(=S)[nH]c3ccccc32)c1,0.8,14,24,68*,-10,32,
O=C(CN1C(=O)S/C(=C\c2ccc(F)cc2)C1=O)NCCCn1ccnc1,nt,nt,nt,11,-2,nt,
O=C(COC(=O)c1ccc2c(c1[N+](=O)[O-])C(=O)c1ccccc1C2=O)NC1CC1,0.7,55*,27,60*,25,54*,Diaphorase 10uM=26;Diaphorase 30uM=28
CCOC(=O)CSc1nc2ccccc2c(=O)n1CC1CCCO1 (centres undefined),0.9,10,15,-9,-2,nt,
Cc1ccc(CN2C(=O)CCC2C(=O)NCc2ccc(F)cc2)cc1 (centres undefined),1,3,5,-7,-1,nt,
